Test results published in ChEMBL document CHEMBL2321652, “Design and synthesis of HIV-1 protease inhibitors for a long-acting injectable drug application” (Bioorg Med Chem Lett, 2013).

Assays:
[1] = system: Human immunodeficiency virus 1; assay: Selectivity ratio of EC50 for Human immunodeficiency virus 1 3B clinical isolate harboring L10I/I13V/M46I/I50V/L63P/L76V protease mutant to EC50 for wild type Human immunodeficiency virus 1 3B; assay type: functional
[2] = Aqueous solubility of the compound in crystalline polymorphic form; assay type: physicochemical
[3] = system: Human immunodeficiency virus 1; assay: Antiviral activity against Human immunodeficiency virus 1 3B clinical isolate harboring L10I/I13V/M46I/I50V/L63P/L76V protease mutant infected in human MT4 cells assessed as inhibition of viral replication; assay type: functional, organism-based
Outline: (§1)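 Inhibition of replication in MT4 cells infected with protease-mutant HIV-1 clinical isolates, reported as EC50. Each assay run in quadruplicate. Values are averages of at least two independent experiments, typically three to four. Cytotoxicity (CC50) was measured in parallel in MT4 cells.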

[4] = Bioavailability in rat at 100 mg/mL formulated with 25 mg/mL of polysorbate 20 and 9 mg/mL of NaCl in water administered intramuscularly measured after 1 month; assay type: ADME, organism-based; conditions: in vivo, im
Outline: (§2)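 Nanosuspension depot given by a single intramuscular injection in rats. Blood is sampled at regular intervals over two months. Absolute bioavailability is assessed after 1 month of sampling as ((AUC_IM × dose_IV)/(AUC_IV × dose_IM)) × 100, relative to intravenous dosing.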

[5] = Cytotoxicity against human MT4 cells; assay type: cell-based
[6] = system: Human immunodeficiency virus 1; assay: Selectivity ratio of EC50 for Human immunodeficiency virus 1 3B clinical isolate harboring L10I/M46I/I64V/I84V/L90M/I93L protease mutant to EC50 for wild type Human immunodeficiency virus 1 3B; assay type: functional
[7] = Plasma clearance in rat at 2 mg/kg, iv; assay type: ADME, organism-based; set-up: dose 2 mg/kg, route intravenous
Outline: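 Single intravenous dose of 2 mg/kg in rats. The formulation is typically 1 mg/mL in PEG400/ethanol/saline (70/20/10). Clearance values are averages from two or three animals. High is >3 L/h/kg (>70% liver blood flow) and low is <1.3 L/h/kg (<30%).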

[8] = system: Human immunodeficiency virus 1; assay: Antiviral activity against Human immunodeficiency virus 1 3B clinical isolate harboring L10I/K20R/M36I/G48V/ I62V/A71V/V82A/I93L protease mutant infected in human MT4 cells assessed as inhibition of viral replication; assay type: functional, organism-based
Outline: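 Each assay run in quadruplicate. Values are averages of at least two independent experiments, typically three to four. Cytotoxicity (CC50) was measured in parallel in MT4 cells.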

[9] = system: Human immunodeficiency virus 1; assay: Antiviral activity against wild type Human immunodeficiency virus 1 3B infected in human MT4 cells assessed as inhibition of viral replication in presence of 50% human serum
[10] = system: Human immunodeficiency virus 1; assay: Antiviral activity against wild type Human immunodeficiency virus 1 3B infected in human MT4 cells assessed as inhibition of viral replication; assay type: functional, organism-based
Outline: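 EC50 values are averages of at least two independent experiments (typically three to four), each run in quadruplicate. For the serum-shifted line, the same antiviral assay includes 50% human serum, used as a functional measure of plasma protein binding.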

[11] = system: Human immunodeficiency virus 1; assay: Selectivity ratio of EC50 for Human immunodeficiency virus 1 3B clinical isolate harboring L10I/K20R/M36I/G48V/ I62V/A71V/V82A/I93L protease mutant to EC50 for wild type Human immunodeficiency virus 1 3B; assay type: functional
[12] = Drug metabolism in human liver microsomes at 1 uM after 15 mins; assay type: ADME, Microsome; conditions: read-out: Drug metabolism
Outline: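 Human liver microsome incubation at 37 °C for 15 min with compound at 1 µM; turnover expressed as percent of compound metabolized.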

[13] = Bioavailability in rat at 50 mg/mL formulated with Vit-E TPGS in water administered intramuscularly measured after 1 month; assay type: ADME, organism-based; conditions: in vivo, im; outline: as §2
[14] = system: Human immunodeficiency virus 1; assay: Antiviral activity against Human immunodeficiency virus 1 3B clinical isolate harboring L10I/M46I/I64V/I84V/L90M/I93L protease mutant infected in human MT4 cells assessed as inhibition of viral replication; assay type: functional, organism-based; outline: as §1
[15] = Bioavailability in rat at 50 mg/mL formulated with 12.5 mg/mL of poloxamer 338 and sucrose in water administered intramuscularly measured after 1 month; assay type: ADME, organism-based; conditions: in vivo, im; outline: as §2

With `COC(=O)N[C@H](C(=O)N[C@@H](Cc1ccc(-c2ccc(OC)nc2)cc1)[C@@H](O)C[C@@H](Cc1ccccc1F)C(=O)N[C@H]1[C@H](C)CCC[C@H]1O)C(C)(C)C` the “Ratio EC50” value [1] was less than 1, the solubility [2] was less than 100 µg/mL and the EC50 [3] was 0.3 nM. For the same compound, the bioavailability at 1 month [4] was greater than 100%, the CC50 [5] was greater than 10000 nM and the “Ratio EC50” value [6] was less than 1. For the same compound, the clearance [7] was 90 mL/min/kg, the EC50 [8] was 0.5 nM and the EC50 [9] was 2 nM. For the same compound, the EC50 [10] was 0.8 nM, the “Ratio EC50” value [11] was less than 1 and the metabolised at 0.25 h, 1 µM [12] was 99%.

For `COC(=O)N[C@H](C(=O)N[C@@H](Cc1ccc(-c2ccc(OC)nc2)cc1)[C@@H](O)C[C@@H](Cc1ccccc1F)C(=O)N[C@H]1c2ccsc2CC[C@H]1O)C(C)(C)C`, the “Ratio EC50” value [1] was less than 1, the solubility [2] was less than 100 µg/mL and the EC50 [3] was 0.6 nM. The CC50 [5] was greater than 10000 nM, the bioavailability at 1 month [13] was 100% and the “Ratio EC50” value [6] was less than 1. The clearance [7] was 80 mL/min/kg, the EC50 [8] was 0.4 nM and the EC50 [14] was 0.9 nM. It also gave an EC50 [9] of 3.7 nM, an EC50 [10] of 1.1 nM and a bioavailability at 1 month [15] greater than 100%. For the same compound, the “Ratio EC50” value [11] was less than 1 and the metabolised at 0.25 h, 1 µM [12] was 91%.
